MrgX1 ag: human MrgX1 receptor agonism, primary screen; AID 588627; B-score at 10 µM; MrgX1-HEK293 cells, Fluo-4 calcium fluorescence, agonist mode; stronger effect = higher value; 310,000 compounds, 0.44% hits;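 active means calcium response B-score plate-corrected fluorescence ratio at least 3 library SD, with starting fluorescence B-score inside 5 SD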
Target sequence (Q96LB2 whole entry, looked up): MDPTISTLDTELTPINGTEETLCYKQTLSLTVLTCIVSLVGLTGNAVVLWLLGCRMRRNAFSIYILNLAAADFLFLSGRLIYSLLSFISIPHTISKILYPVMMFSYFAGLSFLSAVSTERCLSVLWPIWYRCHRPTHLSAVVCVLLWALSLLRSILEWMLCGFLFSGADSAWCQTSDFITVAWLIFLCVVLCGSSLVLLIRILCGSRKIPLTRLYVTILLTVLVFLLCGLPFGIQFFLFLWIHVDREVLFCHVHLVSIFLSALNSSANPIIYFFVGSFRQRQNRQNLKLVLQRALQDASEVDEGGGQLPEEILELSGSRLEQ
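System: HEK293 cells stably expressing human MrgX1 receptor; Dosing: test compound in the initial addition of three; Schedule: overnight plating, then 30 min 37 °C plus 30 min room-temperature dye loading; Detection: kinetic calcium dye fluorescence, Fluo-4 NW; Controls: per-plate positive and negative controls for Z′ factor.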
RGS4 inh: inhibitors of human RGS4. P49798. HEK293 M3R/RGS4 inducible, Fluo-4 calcium flux; stronger effect = higher value; triggered by carbachol at its EC20. B-score at 10 µM. 310,000 compounds, 0.45% hits. AID 463165;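 active means B-score, a plate-corrected calcium signal, over three deviations above library mean, with baseline fluorescence within five deviations of library mean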;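 further: RGS4 expression induced by doxycycline in cells with stable M3 receptor; B-score is computed from the integrated fluorescence ratio over baseline after carbachol; higher B-score means a larger calcium signal and so more RGS4 inhibition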
Target sequence (P49798 whole entry, looked up): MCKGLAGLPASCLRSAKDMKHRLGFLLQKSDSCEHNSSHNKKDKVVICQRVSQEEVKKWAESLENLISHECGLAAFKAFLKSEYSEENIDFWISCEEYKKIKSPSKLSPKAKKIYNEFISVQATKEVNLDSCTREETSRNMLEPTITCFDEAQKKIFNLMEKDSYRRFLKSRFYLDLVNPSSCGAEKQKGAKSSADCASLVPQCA
RGS4 pot: potentiators or activators of RGS4; HEK293 M3R/inducible RGS4, carbachol calcium flux Fluo4; stronger effect = lower value; B-score at 10 µM; 310,000 compounds, 0.92% hits; AID 463111;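 active means B-score of the integrated calcium signal more than 4 SD below the library mean, with starting fluorescence not abnormally high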;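 further: negative B-score means reduced calcium response which marks RGS4 activation or potentiation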
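Reagent: ECmax carbachol challenge; Test system: M3R-expressing HEK293 line, RGS4 induced by doxycycline; Schedule: overnight RGS4 induction, 30 min dye load 37 °C, 20 min compound RT; Detection: calcium dye Fluo4 fluorescence; Read-out: Agonist-evoked peak-minus-minimum fluorescence over baseline, integrated ratio, B score.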
MrgX1 PAM: human MrgX1 positive allosteric modulation, primary screen | Q96LB2 | 310,000 compounds, 0.63% hits | MrgX1-HEK293, Fluo-4 calcium flux, FDSS; stronger effect = higher value | B-score at 10 µM;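 active means plate-corrected calcium response at least 3 library SD above typical, normal starting fluorescence, not activating the receptor alone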;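 further: compound read alongside a low EC10 to EC30 dose of BAM8-22 agonist; peak minus trough fluorescence over baseline measured at the second addition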
MrgX1 antagonist: blocks BAM8-22 activation of human MrgX1 receptor; B-score at 10 µM; MRGX1-HEK293 calcium flux, Fluo-4, BAM8-22 antagonism; stronger effect = lower value; Q96LB2; 310,000 compounds, 1.3% hits;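 active means calcium-response B-score plate-corrected more than 3 library SD below zero, starting fluorescence within 5 deviations, no agonist response on first addition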;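 further: peak minus trough fluorescence over baseline after final BAM8-22 challenge near maximal dose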
RGS4 block valid: validation of RGS4 inhibitors; AID 492999; HEK293 M3R/RGS4, carbachol calcium Fluo-4 fluorescence; carbachol added at its EC20; 0 = buffer wells, 100 = carbachol control; calcium response, % at 10 µM; 1,700 compounds, 65% hits; shares compounds with RGS4 inh;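 active means duplicate-averaged calcium response above the buffer-only control mean plus 5 SD of those controls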;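 further: integrated fluorescence ratio F max minus min over baseline F0; higher response in RGS4-induced cells means RGS4 inhibition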
M3R Ca ctr: checks RGS4 inhibitor effects in non-induced HEK293 M3R cells. carbachol calcium Fluo-4; submaximal (EC20) carbachol stimulus; buffer wells 0%, carbachol control wells 100%. shares compounds with RGS4 inh. activity (percent), % at 10 µM. AID 493000. 1,900 compounds, 20% hits; call rule not given here;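 further: RGS4 induction absent so cells express M3R without RGS4; higher means more calcium signal and flags a non-specific hit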
M3R basal Ca ctr: second RGS4 inhibitor counter-screen in uninduced cells lacking carbachol | shares compounds with RGS4 inh | HEK293 M3R/RGS4 non-induced, Fluo-4 calcium, no carbachol; normalised: buffer wells 0%, carbachol wells 100% | calcium response (agonist-mode artifact), % at 10 µM | 1,900 compounds, 22% hits | AID 493001;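 active means duplicate-averaged calcium rise in uninduced cells above buffer wells' mean plus 5 SD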
Starred values were filed as active, the others as inactive; i = inactive; . = no result given. This is a sample that favours compounds with a hit; in the whole collection about 3.5% have one here.

SMILES	MrgX1 ag	RGS4 inh	RGS4 pot	MrgX1 PAM	MrgX1 antagonist	RGS4 block valid	M3R Ca ctr	M3R basal Ca ctr
CCOc1ccc(/C=C2\SC(=S)N(C(C(=O)O)c3ccccc3)C2=O)cc1OC (configuration not stated)	i	i	i	i	i	.	.	.
Nc1nc(F)nc2c1ncn2[C@@H]1O[C@H](CO)[C@@H](O)[C@H]1O	i	10.9*	i	i	i	51.5%*	30.5%*	i
COc1ccc(OCC(=O)NNC(=O)c2cccs2)cc1	i	i	i	i	i	.	.	.
Cc1ccc(-c2nc3cnccn3c2Nc2c(C)cccc2C)o1	i	6.35*	i	i	i	8.0%*	i	25.5%*
Cc1cc2cc(C(c3nnnn3Cc3ccccc3)N3CCc4ccccc43)c(=O)[nH]c2cc1C (configuration not stated)	i	i	i	i	i	.	i	7.0%*
CC(C)Nc1nc(NC(C)C)nc(OCCOC(=O)Nc2ccccc2)n1	i	i	i	i	i	.	.	.
CCOc1cccc(-c2c(C(=O)N/N=C/c3ccco3)nnn2-c2nonc2N)c1	i	i	i	i	i	i	i	i
COc1ccccc1/C=C/C=N/n1c(-c2cc(-c3ccccc3)n[nH]2)n[nH]c1=S	i	7.71*	i	i	i	45.0%*	36.0%*	i
Cc1[nH]nc(-c2ccc(O)cc2O)c1-c1nc2ccccc2s1	i	7.57*	i	i	i	21.0%*	i	25.5%*
CCOC(=O)C1=C(C)n2c(s/c(=C/c3cccc([N+](=O)[O-])c3)c2=O)=NC1c1ccc(O)c(OC)c1 (configuration not stated)	i	33.9*	i	i	i	66.0%*	34.5%*	20.0%*
CC(C)(C)S(=O)(=O)c1cnc(N2CCOCC2)nc1N	i	i	i	i	i	.	.	.
Cc1ccc(C(=O)CC(SCC(=O)O)c2ccc([N+](=O)[O-])cc2)cc1 (configuration not stated)	i	6.29*	i	i	i	11.0%*	36.0%*	i
Cc1cc(C)c2oc(C(=O)Nc3nnc(C(C)C)s3)cc(=O)c2c1	i	i	i	i	i	.	.	.
O=C(NCc1csc(-c2cccs2)n1)c1cccc(Cl)c1	i	i	i	i	i	.	.	.
CC(C)(C)Sc1ccc(/C=N/O)cc1[N+](=O)[O-]	i	6.81*	i	i	i	10.0%*	i	i
Cc1cc(C)c2nc(N(CCCN(C)C)C(=O)c3ccc(S(=O)(=O)N4CC(C)OC(C)C4)cc3)sc2c1 (configuration not stated)	i	i	i	i	i	.	.	.
Cc1ccc(C)c(S(=O)(=O)N/N=C/c2ccc(N3CCOCC3)cc2)c1	i	i	i	i	i	.	.	.
CCOC(=O)[C@@H]1[C@H]2COc3ccccc3[C@@H]2N2C(=O)N(c3ccc(OC)cc3)C(=O)[C@@]12C	i	i	i	i	i	i	i	i
O=C(/C=C/c1cccc(Cl)c1)c1ccc([N+](=O)[O-])o1	i	13.7*	i	i	i	17.5%*	33.5%*	7.0%*
COc1cc2c(cc1OC)C(SC)=NC(C)(C)C2	i	i	i	i	i	.	45.5%*	i
S=c1[nH]nc(-c2ccncc2)n1/N=C/c1cn(-c2ccccc2)nc1-c1ccccc1	i	7.8*	i	i	i	11.5%*	41.0%*	i
COc1ccc(CNC(=O)[C@H](C)NC(=O)C2CCN(S(=O)(=O)c3ccccc3)CC2)cc1	i	i	i	i	i	.	.	.
O=[N+]([O-])/C=C/c1cn(Cc2ccc(Cl)cc2)c2ccccc12	i	8.58*	i	i	i	24.5%*	i	76.5%*
CC1(C)Cc2ccccc2C(/C(=N\Nc2cccc(Cl)c2)C(N)=O)=N1	i	6.58*	i	i	i	16.0%*	i	i
O=[N+]([O-])c1ccc(-c2nn(-c3ccccc3)cc2/C=N/n2c(-c3ccncc3)n[nH]c2=S)cc1	i	i	i	i	i	i	i	i
SMILES	MrgX1 ag	RGS4 inh	RGS4 pot	MrgX1 PAM	MrgX1 antagonist	RGS4 block valid	M3R Ca ctr	M3R basal Ca ctr
CC(C)c1nnc(NC(=O)c2sc3ccccc3c2Cl)s1	i	4.78*	i	i	i	i	i	i
Cc1ccc(C(=O)CC(C(=O)O)n2cnc([N+](=O)[O-])n2)cc1 (configuration not stated)	i	5.58*	i	i	i	14.5%*	i	i
CC(=O)C1=C(S(=O)(=O)c2ccc(C)cc2)CS(=O)(=O)C1	.	25.5*	i	.	.	39.5%*	i	i
CCC(C)N1CCC(Oc2ccc(C(=O)NCc3ccccn3)cc2)CC1 (configuration not stated)	i	i	i	i	i	.	.	.
Cc1csc(CNC(=O)C2CCC(=O)N(CCc3cccc(F)c3)C2)n1 (configuration not stated)	i	i	i	i	i	.	.	.
CCOCCn1c(CC)nc2ccccc21	i	i	i	i	i	.	.	.
CC(=O)Nc1ccc(C(=S)NCC2(N(C)C)CCCCC2)cc1	i	i	i	i	i	.	.	.
COc1nc(NCCc2ccc(OC)c(OC)c2)nc(OC)n1	i	i	i	i	i	.	.	.
CC1(C)CC(=O)C(C(C2=C(O)CC(C)(C)CC2=O)c2cccs2)C(=O)C1 (configuration not stated)	i	5.71*	i	i	i	24.5%*	58.5%*	i
CC1CCN(C(=O)c2ccc3c(Cl)c4c(nc3c2)CCCC4)CC1	i	i	i	i	i	.	.	.
COc1cc2c(cc1OC)CN(CCC(=O)c1ccc(Br)cc1)CC2	i	21.3*	i	i	i	53.5%*	i	27.5%*
O=[N+]([O-])c1c(NCCCO)cc(N2CCCCCC2)c2nonc12	i	i	i	i	i	.	.	.
CCN(CC)S(=O)(=O)c1ccc(N2CCCC2)c(NC(=O)Cc2c(F)cccc2Cl)c1	i	i	i	i	i	.	.	.
